# Screens from PubChem.
# This is a sample that favours compounds with a hit; in the whole collection about 5.4% have one here.
# aSyn UTR inh – 5' untranslated region of α-synuclein, MLPCN primary screen. AID 1813. 300,000 tested, 0.82% active. alpha-synuclein 5'UTR reporter, inhibitor activity. inhibition, % (tested at 7.5 µM); in the data active means inhibition above about 60%;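 further: H4 neuroglioblastoma cells stably carrying SNCA 5'UTR luciferase fusion; 0% = DMSO wells and 100% = positive control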
# Mdm2-MdmX inh – human Mdm2/MdmX binding inhibition; O15151+Q00987; SaOS-2 split-luciferase Mdm2/MdmX complementation, luminescence; inhibition, % at 8 µM; 330,000 tested, 3% active; AID 485346;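 active means inhibition of at least 50% at 8 µM in the primary screen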
# Target sequence (O15151 whole entry, looked up): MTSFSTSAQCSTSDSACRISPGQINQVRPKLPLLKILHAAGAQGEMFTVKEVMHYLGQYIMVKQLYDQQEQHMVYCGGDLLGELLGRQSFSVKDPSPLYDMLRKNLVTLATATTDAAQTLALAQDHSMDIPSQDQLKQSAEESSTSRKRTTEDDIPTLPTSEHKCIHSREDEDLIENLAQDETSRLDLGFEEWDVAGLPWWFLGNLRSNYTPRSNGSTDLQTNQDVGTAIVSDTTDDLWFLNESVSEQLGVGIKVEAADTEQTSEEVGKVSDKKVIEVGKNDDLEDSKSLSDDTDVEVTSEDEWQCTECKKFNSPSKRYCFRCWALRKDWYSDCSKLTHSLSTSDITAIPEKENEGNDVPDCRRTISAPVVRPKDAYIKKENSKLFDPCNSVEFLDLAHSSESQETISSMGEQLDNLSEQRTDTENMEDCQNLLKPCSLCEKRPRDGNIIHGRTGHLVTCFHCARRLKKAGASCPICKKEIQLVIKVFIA
# Target sequence (Q00987 whole entry, looked up): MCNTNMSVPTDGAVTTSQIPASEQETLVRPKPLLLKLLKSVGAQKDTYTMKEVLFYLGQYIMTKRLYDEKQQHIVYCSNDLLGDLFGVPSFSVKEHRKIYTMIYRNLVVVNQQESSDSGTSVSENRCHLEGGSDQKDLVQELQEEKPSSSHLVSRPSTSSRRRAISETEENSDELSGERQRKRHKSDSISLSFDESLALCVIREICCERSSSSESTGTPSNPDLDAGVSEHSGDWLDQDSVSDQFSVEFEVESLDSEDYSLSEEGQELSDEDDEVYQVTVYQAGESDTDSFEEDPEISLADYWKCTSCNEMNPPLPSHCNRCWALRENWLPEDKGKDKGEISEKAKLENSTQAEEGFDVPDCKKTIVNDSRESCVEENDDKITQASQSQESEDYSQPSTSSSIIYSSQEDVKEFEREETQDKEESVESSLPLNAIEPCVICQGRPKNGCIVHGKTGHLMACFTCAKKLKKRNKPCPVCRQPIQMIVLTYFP
# CSC inhib – blocks cancer stem cells. cancer stem cell-like cells viability, luminescence. inhibition, % at 7.5 µM. 300,000 tested, 1.1% active; in the data active means inhibition above about 75%; tested in HMLE shEcad cells
# T cruzi repl – blocks replication of Trypanosoma cruzi. inhibition, % (test concentration not listed). AID 1885. T. cruzi beta-gal in NIH3T3, luminescence, 90 h. 300,000 tested, 1.4% active;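 active means mean inhibition across valid replicates above about 55%, limit read from the data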;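 further: signal also drops with host cell toxicity which is not excluded here; 0% = plate median of DMSO wells and 100% = zero luminescence signal; higher percent means less beta-gal luminescence so fewer parasites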
#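 assay system = mouse NIH/3T3 fibroblasts infected with β-gal-expressing T. cruzi Tulahuen C4 | input = 5,000 NIH/3T3 host cells per well | buffer or medium = DMEM plus 2% FBS | timing = 3 h host attachment, then at least 90 h co-culture | measured by = GalScreen luminescence, 60 min | evaluation = luminescence reflecting intracellular parasite burden, expressed as percent inhibition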
# SKKanGAS inh – SKKanGAS growth inhibition | inhibition, % at 7.5 µM | 300,000 tested, 1.3% active | S. pyogenes SKKanGAS, kanamycin growth, BacTiter-Glo, 6 h;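 active means mean replicate score, as percent of positive control median, at least 50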;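 further: strain carries kanamycin resistance gene driven by streptokinase promoter and grows in 40 µg/ml kanamycin; loss of luminescence reflects streptokinase promoter inhibition or plain growth inhibition; 0% = median of DMSO wells and 100% = positive control at its reference dose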
# * = called active by the depositor; ? = inconclusive; . = not tested or not shown.
SMILES,aSyn UTR inh,Mdm2-MdmX inh,CSC inhib,T cruzi repl,SKKanGAS inh
COC(=O)c1nc(-c2ccccc2)nc(-c2ccccc2)c1C(=O)OC,-3,7,-5,5,-12
CC1(C(=O)NC(=S)NNC(=O)c2ccncc2)CCCCC1,30,33,1,-2,54*
COc1ccccc1N=c1oc2cc(O)ccc2cc1C(N)=O,-74,24,?,-8,70*
O=C1c2cccc3cccc(c23)C(=O)N1CCN1CCN(CC(O)COCc2ccc(Cl)cc2)CC1 (centres undefined),-6,13,82*,12,5
COC(=O)CSc1nnc(NC(=O)C2CC(=O)N(c3ccc(F)cc3)C2)s1 (centres undefined),-4,-11,-7,-11,50*
COc1ccc(N2C(=O)C(C)C(Cc3ccc(C)cc3)C2=O)cc1 (centres undefined),-10,3,-22,-5,1
COc1cccc(-c2nnc(NC(=O)c3ccc4ncsc4c3)o2)c1,-24,4,23,19,69*
Cn1nnnc1SCC1=C(C(=O)O)N2C(=O)C(NC(=O)Cn3nc(C(F)F)cc3C3CC3)C2SC1 (centres undefined),-1,2,-4,-1,104*
COc1ccc(-c2ccc(=O)n(CC(=O)Nc3nnc(C(C)C)s3)n2)cc1OC,35,5,-1,-9,-1
CCc1nnc(NC(=O)CCn2cnc3ccccc3c2=O)s1,2,-21,-3,6,-5
O=C(/C=C/c1ccccc1)NCCc1ccccc1,-154,-43,-1,-8,100*
CCCc1ccc(-c2ccc(F)c(N)c2)nc1,99*,1,33,-12,6
COc1ccc(CN(C)CC(=O)c2c(N)n(Cc3ccccc3)c(=O)n(C)c2=O)c(OC)c1,31,21,-2,59*,5
Cc1nnc(-c2cccc(Br)c2)c2cn(-c3cccc(Br)c3)nc12,6,27,23,60*,29
Oc1ccc2ccccc2c1/C=N/Nc1ccccc1,-42,9,41,-6,1
CC1CCCCC12NC(=O)N(CC(=O)NCCc1c[nH]c3ccccc13)C2=O (centres undefined),.,5,.,.,.
Cc1ccc(NC(=O)CSc2nc3ccccc3nc2N2CCCC2)cc1,-2,44,23,-4,1
O=C(Nc1ccc(N2CCOCC2)cc1)c1ccc(COc2ccccc2)cc1,16,22,-5,9,-2
Cc1cc(Nc2ccccc2)nn1C(=O)c1ccc(Br)cc1,-4,-14,2,-5,50*
N#CCCCCN1CCCC1,4,.,-6,-1,-1
O=C(Cc1ccc(S(=O)(=O)N2CCCC2)s1)Nc1nc2c(s1)CCCC2,38,6,-7,-8,62*
COC(=O)N/N=C(\C)c1ccc(C)c([N+](=O)[O-])c1,-31,9,4,6,1
Cc1[nH]c2ccccc2c1CN1CCN(c2ccccn2)CC1,4,15,-10,78*,-1
O=C(Nc1ccc(NC(=S)NC(=O)c2cccs2)cc1)c1ccccc1,-14,16,6,3,4
COC(=O)c1ccccc1NC(=O)C1CCN(C(=O)c2ccc(OC)cc2)CC1,17,16,-7,3,-8
SMILES,aSyn UTR inh,Mdm2-MdmX inh,CSC inhib,T cruzi repl,SKKanGAS inh
COC(=O)c1ccc(/C=C/c2c(-c3ccsc3)sc3ccccc23)cc1,13,19,94*,-7,11
CC(C)[C@H](NC(=O)C1CC(=O)N(c2ccc(F)cc2)C1)C(=O)N1CCCCC1 (some centres undefined),0,23,-13,-13,-4
Cc1cc(C)nc(NC(=O)c2ccc(COc3ccccc3Cl)cc2)c1,3,9,99*,-10,18
COCCn1c(SCC(=O)NC(=O)NCc2ccccc2)nc2ccccc21,12,-9,-5,55*,-6
CC1(C)[C@@H](O)CC[C@]2(C)C3C(O)C=C4[C@H]5C[C@@](C)(CO)CC[C@]5(C)CC[C@]4(C)[C@]3(C)CC[C@@H]12 (some centres undefined),11,-21,126*,-8,99*
COc1ccc(NC(=O)c2cccc(S(=O)(=O)NCc3ccccc3)c2)cc1S(N)(=O)=O,.,10,.,.,.
NC(N)=NN=C1CCC(c2ccccc2)CC1 (centres undefined),11,-6,-16,-1,1
OCCN1CCN(C2CCC(c3ccc(F)cc3)c3ccc(F)cc32)CC1 (centres undefined),12,38,83*,39,7
CCc1sc(C(=O)Nc2ncccc2C)cc1C,-67,-10,-10,-7,-6
CCN1C(=O)C(O)(C2COC(C)(C)CC2=O)c2ccccc21 (centres undefined),-4,11,.,-20,7
CN=C1S/C(=C\c2ccc(N3CCOCC3)c(F)c2)C(=O)N1C,-76,26,6,6,61*
Cc1ccc(Sc2ccc(NC(=O)CCN3C(=O)NC4(CCCC4)C3=O)cc2)c(C)c1,.,19,.,.,.
CN(C)CCCn1c2c(c(SCC(=O)Nc3cccc4ccccc34)nc1=O)CCC2,-15,26,-10,57*,-1
CN(C)C(=O)COC(=O)/C=C/c1ccccc1[N+](=O)[O-],-2,12,-6,-24,0
COc1ccc(C)cc1N1CC(C(=O)Nc2ccccc2C(=O)NC2CC2)CC1=O (centres undefined),.,29,-9,.,.
CC(C)COc1ccc(-c2nn(-c3ccccc3)cc2C(=O)Nc2nccs2)cc1,14,26,27,64*,96*
O=C(Nc1ccc(-c2nc3ccccc3o2)cc1)C1CCCO1 (centres undefined),-23,-138,.,-3,2
Cc1ccc(N=c2c([N+](=O)[O-])nn(-c3ccc4c(c3)OCCO4)n2O)c(Cl)c1,51,40,-4,75*,9
CCCOc1ccc(-c2nnc(-c3cccs3)o2)cc1,45,-47,0,-8,10
Cc1[nH]n(-c2ccccc2)c(=O)c1/C=N/NC(=O)c1ccc(O)cc1O,-12,-18,.,-11,102*
Nc1nc(CCl)nc(Nc2ccc3ccccc3c2)n1,23,.,.,18,-6
CCOC(=O)c1ccc(NC(=O)c2nc[nH]c2C(=O)NCCCNC(=O)c2[nH]cnc2C(=O)Nc2ccc(C(=O)OCC)cc2)cc1,.,18,-9,.,.
O=C1N=c2ccccc2=C1c1c(O)n(-c2cccc(F)c2)[nH]c1=O,-28,.,83*,-9,6
CCCCCCCC/C=C\CCCCCCCC(=O)NCCO,.,10,-7,.,.
CN(C)CCCN(C(=O)c1ccc(S(=O)(=O)N2CCc3ccccc32)cc1)c1nc2ccc(F)cc2s1,1,34,-4,44,7
O=[N+]([O-])C(/C=C(/Cl)[N+](=O)[O-])=C(N1CCCCC1)N1CCCCC1,-45,26,-18,55*,32
